Data on 4 compounds can be found in ChEMBL document CHEMBL2417468, “4β-[4'-(1-(Aryl)ureido)benzamide]podophyllotoxins as DNA topoisomerase I and IIα inhibitors and apoptosis inducing agents” (2013).

Active and inactive are the calls of the source. The calls are words filed in the database; no cut-off is given here.

The test system of experiment [1] is COLO 205. As to the kind of experiment: Induction of apoptosis in human COLO205 cells assessed as blebbing at 2 to 4 uM after 24 hrs by Hoechst staining-based confocal microscopic analysis. In kind it is functional, cell-based. The procedure, abridged: (§1)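 Colo-205 cells on coverslips treated 24 h at 2 and 4 µM, 4% paraformaldehyde fixed 15 min, RNase-treated 30 min at 37 °C, Hoechst-stained; nuclear morphology (fragmentation, blebbing) by confocal microscopy versus untreated cells.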

The subject of experiment [2] is COLO 205. As to the kind of experiment: Induction of apoptosis in human COLO205 cells assessed as DNA fragmentation at 2 to 4 uM after 24 hrs by Hoechst staining-based confocal microscopic analysis. In kind it is functional, cell-based. Summed up: as §1
In experiment [3] the test system is COLO 205. Description: Induction of apoptosis in human COLO205 cells assessed as caspase-3 activation at 2 uM after 24 hrs by Western blotting analysis. In kind it is functional, cell-based. The procedure, abridged: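 Colo-205 cells grown to 80% confluency, 2 µM final for 24 h; RIPA lysates with protease inhibitors, Bradford-quantified, 50 µg protein per lane on 12% SDS-PAGE, PVDF transfer, probed overnight at 4 °C for active caspase-3, β-actin as loading control, chemiluminescent detection.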

Experiment [4] concerns the target T1, DNA topoisomerase 1 (Homo sapiens) (UniProt P11387).
T1 sequence (whole entry): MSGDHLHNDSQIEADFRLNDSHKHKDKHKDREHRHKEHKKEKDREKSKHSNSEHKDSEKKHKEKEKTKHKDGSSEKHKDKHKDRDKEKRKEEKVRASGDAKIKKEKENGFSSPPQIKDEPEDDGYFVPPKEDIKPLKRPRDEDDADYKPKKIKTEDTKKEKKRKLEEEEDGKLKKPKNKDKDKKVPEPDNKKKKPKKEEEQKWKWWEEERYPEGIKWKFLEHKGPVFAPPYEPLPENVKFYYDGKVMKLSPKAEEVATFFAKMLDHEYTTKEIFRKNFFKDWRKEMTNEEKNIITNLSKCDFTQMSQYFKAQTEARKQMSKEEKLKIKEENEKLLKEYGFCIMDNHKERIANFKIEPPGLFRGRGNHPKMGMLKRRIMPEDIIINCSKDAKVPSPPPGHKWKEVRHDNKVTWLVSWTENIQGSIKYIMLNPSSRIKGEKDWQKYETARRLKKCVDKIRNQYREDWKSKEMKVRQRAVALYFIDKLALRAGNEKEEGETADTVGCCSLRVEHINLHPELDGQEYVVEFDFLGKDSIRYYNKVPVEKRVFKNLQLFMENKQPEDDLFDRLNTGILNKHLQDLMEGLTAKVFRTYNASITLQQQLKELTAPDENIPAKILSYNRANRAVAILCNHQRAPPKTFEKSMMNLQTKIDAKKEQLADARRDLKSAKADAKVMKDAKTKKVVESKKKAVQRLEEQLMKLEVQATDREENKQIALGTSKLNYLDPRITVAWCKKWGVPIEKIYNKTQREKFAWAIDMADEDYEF
Description: Inhibition of human topoisomerase 1-mediated relaxation of supercoiled pBR322 DNA at 2 uM after 30 mins by agarose gel electrophoresis. Summed up:
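500 ng supercoiled pBR322 with 0.4 units recombinant human topoisomerase I, compound at 2 µM, 30 min at 37 °C in 10 mM Tris-HCl pH 7.9, 150 mM NaCl, 0.1% BSA, 1 mM spermidine, 5% glycerol; stopped with sarcosyl/dye; relaxation read on 1% agarose gel; camptothecin as reference.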

For experiment [5], the system named is COLO 205. Description: Induction of apoptosis in human COLO205 cells assessed as caspase-3 activation at 2 uM after 24 hrs by ELISA. It is filed as functional, cell-based. Summed up:
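Colo-205 cells exposed 24 h at 2 µM; lysates in 2X reaction buffer with DTT plus caspase substrate, 1 h at 37 °C; fluorescence read at ex 400/em 505 nm; three independent experiments, mean ± S.D., versus untreated control.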
(In general: ELISA stands for enzyme-linked immunosorbent assay.)

Experiment [6] deals with DNA topoisomerase 2-alpha (Homo sapiens) (UniProt P11388). As to the kind of experiment: Inhibition of human topoisomerase 2alpha-mediated relaxation of supercoiled pBR322 DNA at 2 uM after 30 mins by agarose gel electrophoresis. The procedure, abridged: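 Purified human topoisomerase IIα (4 units) with 200 ng supercoiled pBR322 and compound at 2 µM, 30 min at 30 °C in 10 mM Tris-HCl pH 7.9, 50 mM NaCl, 5 mM MgCl2, 1 mM EDTA, 1 mM ATP, 15 µg/mL BSA; EDTA-stopped; 1% agarose gel in TAE, ethidium bromide, UV visualisation.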
DNA topoisomerase 2-alpha (Homo sapiens), sequence (P11388 whole entry): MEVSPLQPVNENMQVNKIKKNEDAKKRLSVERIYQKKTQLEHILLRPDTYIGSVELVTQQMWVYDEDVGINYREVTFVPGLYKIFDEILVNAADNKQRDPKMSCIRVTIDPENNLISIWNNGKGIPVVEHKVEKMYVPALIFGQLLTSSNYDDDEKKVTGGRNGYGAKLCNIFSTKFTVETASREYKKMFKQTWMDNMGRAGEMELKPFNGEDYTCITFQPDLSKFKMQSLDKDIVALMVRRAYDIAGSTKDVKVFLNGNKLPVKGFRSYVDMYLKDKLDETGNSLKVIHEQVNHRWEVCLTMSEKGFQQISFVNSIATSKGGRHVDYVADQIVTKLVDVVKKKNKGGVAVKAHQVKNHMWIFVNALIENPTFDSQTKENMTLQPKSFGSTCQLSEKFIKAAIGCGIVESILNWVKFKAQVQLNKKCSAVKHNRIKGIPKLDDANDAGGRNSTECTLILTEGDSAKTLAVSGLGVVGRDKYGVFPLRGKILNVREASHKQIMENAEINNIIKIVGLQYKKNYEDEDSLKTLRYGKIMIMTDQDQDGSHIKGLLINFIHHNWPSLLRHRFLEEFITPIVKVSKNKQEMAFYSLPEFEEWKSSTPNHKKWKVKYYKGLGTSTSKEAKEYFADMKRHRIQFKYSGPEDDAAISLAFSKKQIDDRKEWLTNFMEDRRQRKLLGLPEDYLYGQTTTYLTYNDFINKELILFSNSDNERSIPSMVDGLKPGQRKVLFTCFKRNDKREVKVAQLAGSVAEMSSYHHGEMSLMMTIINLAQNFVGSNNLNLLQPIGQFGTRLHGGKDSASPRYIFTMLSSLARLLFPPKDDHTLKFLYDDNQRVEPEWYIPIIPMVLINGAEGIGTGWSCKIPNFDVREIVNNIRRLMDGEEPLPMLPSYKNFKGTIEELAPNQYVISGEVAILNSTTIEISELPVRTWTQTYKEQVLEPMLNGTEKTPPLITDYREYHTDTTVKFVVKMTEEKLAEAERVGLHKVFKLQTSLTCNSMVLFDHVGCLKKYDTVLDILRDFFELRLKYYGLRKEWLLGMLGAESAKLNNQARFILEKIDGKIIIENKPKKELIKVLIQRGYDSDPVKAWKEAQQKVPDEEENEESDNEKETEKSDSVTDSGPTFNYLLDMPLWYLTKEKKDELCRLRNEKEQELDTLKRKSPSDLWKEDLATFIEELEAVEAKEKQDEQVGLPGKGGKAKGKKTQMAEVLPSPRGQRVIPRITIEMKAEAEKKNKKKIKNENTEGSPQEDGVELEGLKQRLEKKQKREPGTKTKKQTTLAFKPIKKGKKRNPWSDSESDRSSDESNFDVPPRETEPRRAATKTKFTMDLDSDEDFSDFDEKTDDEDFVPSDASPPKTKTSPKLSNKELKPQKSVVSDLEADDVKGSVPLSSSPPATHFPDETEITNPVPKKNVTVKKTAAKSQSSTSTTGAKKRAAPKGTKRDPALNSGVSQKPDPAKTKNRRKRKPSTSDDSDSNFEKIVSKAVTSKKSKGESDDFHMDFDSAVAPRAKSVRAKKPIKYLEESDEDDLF

Experiment [7] has as its system COLO 205. Description: Cell cycle arrest in human COLO205 cells assessed as accumulation at G2/M phase at 2 uM after 24 hrs by propidium iodide staining-based FACS flow cytometric analysis (reference value: 29.52%). It is filed as functional.
The test system of experiment [8] is COLO 205. Description: Cell cycle arrest in human COLO205 cells assessed as accumulation at S phase at 2 uM after 24 hrs by propidium iodide staining-based FACS flow cytometric analysis (reference value: 4.21%). It is filed as functional.
Experiment [9] has as its system COLO 205. Description: Cell cycle arrest in human COLO205 cells assessed as accumulation at G0/G1 phase at 2 uM after 24 hrs by propidium iodide staining-based FACS flow cytometric analysis (reference value: 65.23%). It is filed as functional.
The test system of experiment [10] is COLO 205. Description: Cytotoxicity against human COLO205 cells assessed as reduction in cellular ATP level at 2 uM after 24 hrs by bioluminescence assay. In kind it is functional, cell-based. Summed up: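 Colo-205 cells exposed 24 h at 2 µM, lysed in ice-cold RIPA, debris spun off at 4 °C; intracellular ATP in supernatant by luciferin-luciferase bioluminescence kit; three independent experiments, mean ± S.D., untreated control.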

For experiment [11], the system named is COLO 205. Description: Cytotoxicity against human COLO205 cells assessed as viable cells at 2 uM after 24 hrs by trypan blue exclusion assay. It is filed as functional, cell-based. Summed up:
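Colo-205 cells treated 24 h at 1, 2 and 4 µM, trypsinised, mixed with 0.4% trypan blue (10 µl per 100 µl cells), counted on haemocytometer; percentage dead cells calculated; triplicate samples.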

The subject of experiment [12] is MDA-MB-231. Description: Cytotoxicity against human MDA-MB-231 cells assessed as cell viability at 2 to 4 uM after 24 hrs by MTT assay. In kind it is functional, cell-based. Summed up: (§2)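 Colo-205 (RPMI, 10% FCS) and MDA-MB-231 (DMEM, 2 mM glutamax, 10% FCS, penicillin/streptomycin) seeded at 1 104 cells/well, 18 h preincubation; fresh medium with compound at 0.5, 1, 2 and 4 µM for 24 h at 37 °C; MTT 2 h, formazan solubilised, OD 570 nm; DMSO ≤0.25%, DMSO-only wells as untreated control.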
On the technique in general: Tetrazolium assays rely on reduction of a dye to a coloured formazan, in cell work by metabolically active cells.

Experiment [13] concerns COLO 205. Description: Cytotoxicity against human COLO205 cells assessed as cell viability at 2 to 4 uM after 24 hrs by MTT assay. In kind it is functional, cell-based. Summed up: as §2
For experiment [14], the system named is MDA-MB-231. As to the kind of experiment: Cytotoxicity against human MDA-MB-231 cells assessed as cell viability at <0.5 to 1 uM after 24 hrs by MTT assay. In kind it is functional, cell-based. Summed up: as §2
In experiment [15] the test system is COLO 205. Description: Cytotoxicity against human COLO205 cells assessed as cell viability at <0.5 to 1 uM after 24 hrs by MTT assay. In kind it is functional, cell-based. Summed up: as §2
For experiment [16], the system named is A2780. As to the kind of experiment: Growth inhibition of human A2780 cells after 48 hrs by sulforhodamine B assay. In kind it is functional.
In experiment [17] the test system is SiHa. Description: Growth inhibition of human SiHa cells after 48 hrs by sulforhodamine B assay. In kind it is functional. Background: The SRB assay estimates cell density from bound dye.
The subject of experiment [18] is A549. Description: Growth inhibition of human A549 cells after 48 hrs by sulforhodamine B assay. In kind it is functional.
In experiment [19] the test system is HOP-62. As to the kind of experiment: Growth inhibition of human HOP62 cells after 48 hrs by sulforhodamine B assay. It is filed as functional.
Experiment [20] concerns COLO 205. As to the kind of experiment: Growth inhibition of human COLO205 cells after 48 hrs by sulforhodamine B assay. It is filed as functional.
A short description of experiment [21]: (§3) Growth inhibition of human DWD cells after 48 hrs by sulforhodamine B assay. It is filed as functional.
Experiment [22] is described as follows: (§4) Growth inhibition of human Gurav cells after 48 hrs by sulforhodamine B assay. In kind it is functional.
For experiment [23], the system named is KB. Description: Growth inhibition of human KB cells after 48 hrs by sulforhodamine B assay. In kind it is functional.
Experiment [24] deals with MCF7. Description: Growth inhibition of human MCF7 cells after 48 hrs by sulforhodamine B assay. The conditions noted are these: MCF7, 48 h. It is filed as functional.
The test system of experiment [25] is ZR-75-1. Description: Growth inhibition of human ZR-75-1 cells after 48 hrs by sulforhodamine B assay. It is filed as functional.
Experiment [26] has as its system DWD. Described as §3. It is filed as functional.
Experiment [27] concerns Gurav. The description is as §4. In kind it is functional.

Take `COc1cc([C@@H]2c3cc4c(cc3[C@@H](NC(=O)c3ccc(NC(=O)Nc5ccc(Cl)cc5)cc3)[C@H]3COC(=O)[C@H]23)OCO4)cc(OC)c1OC`: the outcome in [1], in [2], in experiment [3], in experiment [5], in [10] and in [11] was Active. Also, the outcome in experiment [12] and in experiment [13] was Active. The inhibition result in experiment [4] is “Active”. Besides, the “Inhibition of relaxation (qualitative call)” value in [6] is “Active”. In addition, the Activity in experiment [7] is 17.06%; in [9] it was 78.12%. For the same compound, the “Percent of cells in S phase” value in experiment [8] was determined as 4.83%. The outcome in [14] and in [15] was inactive. The concentration for 50% growth inhibition (GI50) – broadly, the concentration that inhibits growth by half – in [16] (A2780, 48 h) is 2200 nM; in experiment [18] (A549, 48 h) it was 2140 nM; in experiment [19] (HOP-62, 48 h), 170 nM; in experiment [20] (COLO 205, 48 h) it was 10 nM; in experiment [21] it was 100 nM; in experiment [22] it was 1970 nM. The 50% growth inhibitory concentration (GI50) came to 110 nM in experiment [24] and 130 nM in experiment [25] (ZR-75-1, 48 h). Besides, the GI50 entry in experiment [17] and in [23] was “inactive” throughout.
For `COc1cc([C@@H]2c3cc4c(cc3[C@@H](NC(=O)c3ccc(NC(=O)Nc5cc(C(F)(F)F)cc(C(F)(F)F)c5)cc3)[C@H]3COC(=O)[C@H]23)OCO4)cc(OC)c1OC`, the GI50 is 2300 nM in experiment [16] (A2780, 48 h); 2980 nM in experiment [18] (A549, 48 h); 2600 nM in [23]; 2700 nM in [24]; 2220 nM in [25] (ZR-75-1, 48 h). Moreover, the GI50 result in [17], in [19], in [20], in experiment [26] and in experiment [27] was “inactive” throughout.
Take `COc1cc([C@@H]2c3cc4c(cc3[C@@H](O[C@@H]3O[C@@H]5CO[C@@H](C)O[C@H]5[C@H](O)[C@H]3O)[C@H]3COC(=O)[C@H]23)OCO4)cc(OC)c1O` [ETOPOSIDE]: the outcome in experiment [1], in experiment [2], in experiment [3], in experiment [5], in [10] and in experiment [11] was Active. Besides, the outcome in [12] and in [13] was Active. Further, the Activity in [7] is listed as 49.63%; in experiment [9], 42.68%. The “Percent of cells in S phase” value in [8] stood at 7.36%. For the same compound, the outcome in [14] and in experiment [15] was inactive. In addition, the GI50 in [17] was 3110 nM; in [18] (A549, 48 h) it was 3080 nM; in experiment [19] (HOP-62, 48 h), 800 nM; in experiment [20] (COLO 205, 48 h) it was 130 nM; in [21], 620 nM; in experiment [22], 510 nM. Further, the GI50 in experiment [23] worked out at 310 nM; in experiment [25] (ZR-75-1, 48 h), 200 nM.
On to `COc1cc([C@@H]2c3cc4c(cc3[C@@H](NC(=O)c3ccc(NC(=O)Nc5c(Cl)cccc5Cl)cc3)[C@H]3COC(=O)[C@H]23)OCO4)cc(OC)c1OC`, for which the GI50 entry in [16], in [17], in experiment [18], in experiment [19], in [20] and in [26] was “inactive” in each case. Further, the GI50 entry in experiment [27] and in [25] was “inactive” each time. The GI50 in [23] came out at 2800 nM; in experiment [24] it was 150 nM.
